Screening results deposited in PubChem BioAssay by Johns Hopkins Ion Channel Center.
Hits are enriched below; roughly 3.5% of the tested compounds scored in any of these assays.
RGS4 pot: RGS4 potentiators or activators, primary screen, cell-based, HEK293 M3R inducible RGS4, calcium flux; AID 463111, 2010; 310,000 tested, 0.92% active; carbachol calcium flux Fluo4; active compounds read low; B-score at 10 µM;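 active = B-score of the integrated calcium signal more than 4 SD below the library mean, with starting fluorescence not abnormally high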;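 also: negative B-score means reduced calcium response which marks RGS4 activation or potentiation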
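Test system: HEK293 cells with stable M3R and inducible RGS4; also added: carbachol at ECmax as muscarinic agonist stimulus; schedule: dye loading 30 min 37 °C, buffer rest 30 min RT; technique: kinetic calcium fluorescence imaging with Fluo4-AM dye, 2 µM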
RGS4 inh: RGS4 inhibitors, primary screen, cell-based, HEK293 M3R inducible RGS4, calcium flux; B-score at 10 µM; Fluo-4 calcium flux; active compounds read high; triggered by carbachol at its EC20; 310,000 tested, 0.45% active; AID 463165, 2010;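 active = B-score, a plate-corrected calcium signal, over three deviations above library mean, with baseline fluorescence within five deviations of library mean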;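 also: RGS4 expression induced by doxycycline in cells with stable M3 receptor; B-score is computed from the integrated fluorescence ratio over baseline after carbachol; higher B-score means a larger calcium signal and so more RGS4 inhibition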
Target sequence (P49798 whole entry, looked up): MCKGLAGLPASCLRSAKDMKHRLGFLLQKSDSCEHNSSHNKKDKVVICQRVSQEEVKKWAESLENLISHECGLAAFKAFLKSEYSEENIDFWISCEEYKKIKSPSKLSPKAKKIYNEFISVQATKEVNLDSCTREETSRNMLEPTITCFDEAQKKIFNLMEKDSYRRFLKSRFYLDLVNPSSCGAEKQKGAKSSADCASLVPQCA
MrgX1 antagonist: antagonists of human MrgX1 receptor, primary screen, HEK293 cells, Fluo-4 calcium flux; BAM8-22 antagonism; active compounds read low; Mas-related G-protein coupled receptor member X1 (Homo sapiens), Q96LB2; 310,000 tested, 1.3% active; B-score at 10 µM;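 active = calcium-response B-score plate-corrected more than 3 library SD below zero, starting fluorescence within 5 deviations, no agonist response on first addition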;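 also: peak minus trough fluorescence over baseline after final BAM8-22 challenge near maximal dose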
Target sequence (Q96LB2 whole entry, looked up): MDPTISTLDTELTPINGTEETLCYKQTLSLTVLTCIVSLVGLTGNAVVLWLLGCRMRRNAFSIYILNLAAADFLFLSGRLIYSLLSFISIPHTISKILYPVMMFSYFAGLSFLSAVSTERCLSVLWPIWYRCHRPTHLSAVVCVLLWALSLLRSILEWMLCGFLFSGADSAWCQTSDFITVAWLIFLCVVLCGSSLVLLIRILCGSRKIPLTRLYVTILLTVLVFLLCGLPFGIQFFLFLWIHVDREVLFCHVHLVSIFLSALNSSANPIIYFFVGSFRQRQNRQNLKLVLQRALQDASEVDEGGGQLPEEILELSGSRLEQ
MrgX1 ag: agonists of human MrgX1 receptor, primary screen, HEK293 cells, Fluo-4 calcium flux; Fluo-4 calcium fluorescence, agonist mode; active compounds read high; B-score at 10 µM; 310,000 tested, 0.44% active; AID 588627, 2011;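 active = calcium response B-score plate-corrected fluorescence ratio at least 3 library SD, with starting fluorescence B-score inside 5 SD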
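Material: MrgX1-expressing HEK293 cells / Dosing: compound as first of three additions / Incubation: overnight seeding, then 1 h dark dye loading / Signal: Fluo-4 NW calcium fluorescence / Evaluation: B-scored fluorescence response ratio / Benchmarks: positive and negative control wells on each plate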
MrgX1 PAM: positive allosteric modulators of MrgX1, primary screen, HEK293 cells, Fluo-4 calcium flux | FDSS; active compounds read high | B-score at 10 µM | 310,000 tested, 0.63% active;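 active = plate-corrected calcium response at least 3 library SD above typical, normal starting fluorescence, not activating the receptor alone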;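 also: compound read alongside a low EC10 to EC30 dose of BAM8-22 agonist; peak minus trough fluorescence over baseline measured at the second addition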
MrgX1 PAM conf: MrgX1 positive allosteric modulators, duplicate retest, confirmation, HEK293 cells, Fluo-4 calcium flux; activation (ratio percentage), % at 10 µM; shares compounds with MrgX1 PAM; Fluo-4 calcium fluorescence, FDSS; 1,200 tested, 13% active; AID 602413, 2012;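 active = ratio at least 3 SD above the weak peptide control, stable starting fluorescence, no direct agonism earlier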;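 also: compound followed by low BAM8-22 agonist challenge near EC20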
HEK293 Ca flux: nonspecific calcium signal in parental HEK293, confirmation, counter-screen for MrgX1 antagonist project, parental HEK293 cells, Fluo-4 calcium flux; Fluo-4 calcium fluorescence, FDSS; 4,000 tested, 2% active; AID 624111, 2012; shares compounds with MrgX1 antagonist; fluorescence ratio F(max-min)/F0 at 10 µM;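 active = duplicate-averaged calcium fluorescence ratio at least three times the standard deviation of buffer wells, a nonspecific response in parental cells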
HEK293 Ca counter: calcium response in parental HEK293 cells, primary screen, counter-screen for MrgX1 allosteric activator project, cell-based, Fluo-4 calcium flux, duplicate; shares compounds with MrgX1 antagonist; Fluo-4 fluorescence ratio; active compounds read high; fluorescence ratio F(max-min)/F0 at 10 µM; 4,000 tested, 0.4% active; AID 624114, 2012;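 active = calcium fluorescence ratio, averaged over duplicates, at least 3 SD of the buffer-well ratio, meaning a nonspecific response in receptor-free cells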;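 also: untransfected parental HEK293 lacking MrgX1 used as counterscreen for MrgX1 allosteric activators; fluorescence change taken during the second addition on a kinetic imager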
HEK293 Ca cntr2: calcium response in parental HEK293 cells, primary screen, counter-screen for MrgX1 agonist project, cell-based, Fluo-4 calcium flux, duplicate, agonist mode; shares compounds with MrgX1 antagonist; Fluo-4 calcium fluorescence (FDSS); active compounds read high; fluorescence ratio F(max-min)/F0 at 10 µM; 4,000 tested, 8.7% active; AID 624115, 2012;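 active = calcium fluorescence ratio at least three times the spread of buffer wells, meaning a non-specific response in parental cells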
* marks the source's active call; other numbers are inactive results; i = inactive; . = not tested or not shown.

SMILES | RGS4 pot | RGS4 inh | MrgX1 antagonist | MrgX1 ag | MrgX1 PAM | MrgX1 PAM conf | HEK293 Ca flux | HEK293 Ca counter | HEK293 Ca cntr2
O=C(O)c1cc(-c2ccc3c(c2)OCCO3)n[nH]1 | i | i | i | i | i | . | . | . | .
Cn1nc(C(F)(F)F)c(-c2ccc(Br)cc2)c1NC(=O)c1cccnc1 | i | i | i | i | i | . | . | . | .
Cc1oc2ccc(O)cc2c1C(=O)c1ccc(F)cc1 | i | i | i | i | 6.8* | i | i | i | i
O=C(Nc1ccccc1N1CCOCC1)c1ccc2ccccc2c1 | i | i | i | i | 7.2* | i | i | i | i
COc1ccc(C(=O)c2ccc(N(C)C)cc2)c(OC)c1 | i | i | i | i | 8.7* | i | i | i | i
Cc1cccc2cc(CN(C(=O)c3cnccn3)C3CCCCC3)c(Cl)nc12 | i | i | i | i | 20* | i | i | i | i
CCOC(=O)C(Cc1ccccc1)C(=O)NCc1cccnc1 (stereo unspecified) | i | i | i | i | 14* | i | i | i | i
Cc1cccc(Nc2nc(N)nc(CSc3nccc(C)n3)n2)c1 | i | i | i | i | i | . | . | . | .
Cc1ccc([N+](=O)[O-])cc1S(=O)(=O)Nc1ccc(-c2ccc(N3CCOCC3)nn2)cc1 | i | i | i | i | 29* | 8.1%* | i | i | i
CN(c1ccc([N+](=O)[O-])cc1C(N)=O)C1CCCCC1 | i | i | i | i | i | . | . | . | .
CC1(C)CC(=O)c2sc(NC(=O)c3ccccc3)nc2C1 | i | i | i | i | i | . | . | . | .
COc1ccccc1NC(=O)NNC(=O)c1ccc2c(c1)NC(=O)C(C)(C)O2 | i | i | i | i | 20* | i | i | i | i
O=C(Nc1ccc(S(=O)(=O)NC2=NCCCCC2)cc1)c1ccc(C(F)(F)F)cc1 | i | i | i | i | i | . | . | . | .
Cc1cccc(C(=O)N2CCCC(CCC(=O)N3CCN(c4ccccn4)CC3)C2)c1C (stereo unspecified) | i | i | i | i | 9.4* | i | i | i | i
CCOC(=O)c1sc(=NC(=O)COc2ccccc2)n(C)c1C | i | i | i | i | 11* | i | i | i | i
O=C(CSc1nnc(CNC(=O)c2ccc(F)cc2)o1)NCc1ccccc1Cl | i | i | i | i | i | . | . | . | .
O=C1CN(c2nc3nonc3nc2N2CCCCC2)CCN1 | i | i | i | i | i | . | . | . | .
COc1ccc(C2C(C(C)=O)=C(O)C(=O)N2c2nccs2)c(OC)c1 (stereo unspecified) | i | i | i | i | i | . | . | . | .
O=C(N/N=C/c1c[nH]c2ccccc12)c1cc(-c2ccc(-c3ccccc3)cc2)n[nH]1 | i | i | i | i | i | . | . | . | .
O=C(COc1ccccc1)Nc1ccccc1N1CCN(c2ccccc2)CC1 | i | i | i | i | 13* | i | i | i | i
CC(C)CC(CO)N1CCN(C(=O)c2cccc(C(F)(F)F)c2)CCC1=O (stereo unspecified) | i | i | i | i | 10* | i | i | i | i
CC(C)Cn1c(N)c(/C=N/NC(=O)c2ccc(Cl)cc2)c(=O)n(C)c1=O | i | i | i | i | i | . | . | . | .
O=C(NCc1ccc2c(c1)OCO2)NC12CC3CC(CC(C3)C1)C2 | i | i | i | i | i | . | . | . | .
COc1ccc(N2C(=O)C3[C@@H](C2=O)C2(Cl)C(Cl)=C(Cl)C3(Cl)C2(OC)OC)cc1 (stereo partly specified) | i | i | i | i | i | . | . | . | .
C=CCc1ccccc1Oc1cc(F)nc(N)n1 | i | i | i | i | 15* | 9.9%* | i | i | i
SMILES | RGS4 pot | RGS4 inh | MrgX1 antagonist | MrgX1 ag | MrgX1 PAM | MrgX1 PAM conf | HEK293 Ca flux | HEK293 Ca counter | HEK293 Ca cntr2
CCC/C(O)=C1\C(=O)CC(C)(C)CC1=Nc1ccc(OC)cc1 | i | i | i | i | i | . | . | . | .
CNc1nc(Sc2ccc(C)cc2)cc(C(F)(F)F)n1 | i | i | i | i | 15* | 16%* | i | i | i
CC(C)(C)c1nnc(NC(=O)CCS(=O)(=O)c2ccccc2)s1 | i | i | i | i | 43* | i | i | i | i
Brc1ccc2c(c1)CNc1c(ncnc1N1CCOCC1)O2 | i | i | i | i | 11* | 18%* | i | i | i
O=C(CCN1CCc2ccccc2C1)Nc1ccc(F)c(F)c1 | i | i | i | i | 25* | i | i | i | i
Cc1ccc(Nc2nnc(SCC3CCCCO3)s2)cc1 (stereo unspecified) | i | i | i | i | 8.5* | i | i | i | i
Cc1ccn2c(NC3CCCC3)c(-c3ccncc3)nc2c1 | i | i | i | i | 7.3* | 14%* | i | i | i
Cc1ccc(-c2nc(Nc3cccc(C)c3)sc2CC(=O)O)cc1 | i | i | i | i | i | . | . | . | .
CCOC(=O)[C@@H]1[C@H]2COc3cc(OC)ccc3[C@@H]2N2C(=O)N(c3ccc(C)cc3)C(=O)[C@]12C | i | i | i | i | i | . | . | . | .
CC(C)(C)Sc1ccc2nc3c(n2c1)CCCC3 | i | i | i | i | 16* | i | i | i | i
CN(Cc1ccccc1)/C(=N/O)c1cccc(Cl)c1 | i | i | i | i | i | . | . | . | .
O=C(NCc1ccccc1)C12CC3CC(CC(C3)C1)C2 | i | i | i | i | i | . | . | . | .
CCCCOc1ccc(/C=C2/Sc3ccccc3C2=O)cc1 | i | i | i | i | i | . | . | . | .
